≈ marks a conversion by molar mass, not a printed value. Calls of active or inactive are those of the source. No cut-off for these calls is given here. Where only a bound is given, the exact number is not on record here.

Usually Papp stands for a coefficient for how fast a substance crosses the barrier. A word on the chromatographic logD: it is a lipophilicity value derived from retention on a column. Low values mean a more hydrophilic compound, high ones a more lipophilic compound. The IC50 is the concentration that gives 50% inhibition.

The nature of series [1]: Apparent permeability of the compound at pH 7.4. Particulars: not told. The format is physicochemical.
Series [2] is described as follows: Lipophilicity, log D of the compound at pH 7.4 by chromatographic method. It counts as physicochemical. The following applies: buffer.
The target of series [3] is T1, Autotaxin (Homo sapiens, UniProt Q13822). Nature of the series: Inhibition of recombinant human ATX using bisP-nitrophenyl phosphate as substrate measured after 30 mins.
The target in series [4] is T1, Autotaxin. Nature of the series: Inhibition of human ATX expressed in HEK293 Flp-In cells using LPC as substrate measured every 30 sec for 90 mins by fluorescence assay. It counts as cell-based.
A short description of series [5]: Kinetic aqueous solubility by CLND method. The format is physicochemical. The following applies: read-out: Kinetic_solubility.
The target of series [6] is T1, Autotaxin. Nature of the series: Inhibition of ATX in human MDA-MB-435S cells using lysophosphatidyl choline as substrate preincubated for 15 mins followed by substrate addition measured after 90 mins. It counts as cell-based.
In series [7] the target is T1, Autotaxin. The experiment in a line: Noncompetitive inhibition of human ATX expressed in HEK293 Flp-in cells up to 800 nM using varying lysophosphatidyl choline substrate level by Lineweaver-Burk plot analysis. It counts as cell-based. Put shortly:
(§1)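 hATX from HEK293 Flp-In cells; choline release from LPC coupled to choline oxidase/HRP/homovanillic acid fluorescence in Tris pH 7.4 buffer with CaCl2 and Triton X-100. Activity measured across varying LPC concentrations at fixed inhibitor concentrations; mixed-inhibition model fitted to obtain alpha (near 1 taken as noncompetitive), with Lineweaver-Burk double-reciprocal plots for display.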

Series [8] deals with T1, Autotaxin. Nature of the series: Noncompetitive inhibition of human ATX expressed in HEK293 Flp-in cells up to 11 nM using varying lysophosphatidyl choline substrate level by Lineweaver-Burk plot analysis. The format is cell-based. Put shortly:
as §1

In series [9] the target is T1, Autotaxin. The experiment in a line: Inhibition of ATX (unknown origin) using lysophosphatidyl choline as substrate. The method in brief:
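Human ATX produced in HEK293 Flp-In cells, 20 nM, incubated with 150 μM LPC(18:1) in 50 mM Tris pH 7.4, 0.01% Triton X-100, 50 mM CaCl2 with choline oxidase (1 U/ml), HRP (2 U/ml) and 2 mM homovanillic acid. Choline release read as HVA fluorescence, ex/em 320/450 nm, every 30 s for 90 min. Screen 400 nM–100 μM (n = 3); 10-point curves 0.3 nM–10 μM, n = 2.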

With `Cc1c(Sc2cccc(C(=O)O)n2)c2ccc(Cl)cc2n1C1CCCC1`, the Papp in [1] turned out to be 29 ×10⁻⁶ cm/s. This compound came in with a chromatographic logD in series [2] of 4.05. The figures for the concentration for half-maximal inhibition (IC50) in series [3] and in series [4] (read-out: IC50) were 2000 nM and greater than 2800 nM, respectively. The solubility kinetic in series [5] was 336 µM (≈ 130 µg/mL).

Consider `Cc1c(Sc2cccc(C(=O)O)c2)c2ccc(Cl)cc2n1-c1cnn(C)c1`, for which, in series [1], the Papp worked out at 6.4 ×10⁻⁶ cm/s. The chromatographic logD in series [2] came to 3.36. The half-inhibitory concentration (IC50) in [6] is less than 300 nM; in series [4] (read-out: IC50), 11 nM. In [5], the solubility kinetic was 556 µM (≈ 221 µg/mL).

In the case of `Cc1cccc2c1c(Sc1cccc(C(=O)O)n1)c(C)n2-c1cnn(C)c1`, the half-inhibitory concentration (IC50) in series [4] (read-out: IC50) was greater than 10000 nM.

Regarding `Cc1c(SCCCC(=O)O)c2ccc(Cl)cc2n1-c1cnn(C)c1`, the 50% inhibitory concentration (IC50) in [4] (read-out: IC50) is greater than 30000 nM.

As for `Cc1c(Sc2cccc(C(=O)O)n2)c2ccc(F)cc2n1-c1ccn(C)n1`, the half-maximal inhibitory concentration (IC50) is 816 nM in series [3] and 349 nM in [4] (read-out: IC50).

In the case of `Cc1c(Sc2cccc(C(=O)O)n2)c2ccc(Cl)cc2n1-c1ccccc1`, the apparent permeability (Papp) in series [1] was 15.5 ×10⁻⁶ cm/s. In series [2], this compound returned a chromatographic logD of 4.3. In addition, the IC50 entry in series [4] (hek293) is reported as “Nd(Insoluble)”. Also, in series [5], the solubility kinetic turned out to be 485 µM (≈ 192 µg/mL).

`Cc1c(Sc2cccc(C(=O)O)n2)c2ccccc2n1C`: the 50% inhibitory concentration (IC50) in series [4] (read-out: IC50) is greater than 30000 nM.

Take `Cc1c(Sc2cccc(C(=O)O)n2)c2ccc(Cl)cc2n1C`: in [1], the Papp amounted to 3.2 ×10⁻⁶ cm/s. This compound gave a chromatographic logD in series [2] of 2.68. Further, the concentration for half-maximal inhibition (IC50) in [3] was greater than 4000 nM; in series [4] (read-out: IC50), 31 nM. Besides, in [5], the solubility kinetic came to 300 µM (≈ 99.8 µg/mL).

In the case of `COc1cccc2c1c(Sc1cccc(C(=O)O)n1)c(C)n2-c1cnn(C)c1`, in series [4] (read-out: IC50), the concentration for half-maximal inhibition (IC50) is greater than 30000 nM.

Take `Cc1[nH]c2cccc(C)c2c1Sc1cccc(C(=O)O)n1`: the concentration for half-maximal inhibition (IC50) in series [4] (read-out: IC50) is greater than 8000 nM.

Take `Cc1[nH]c2cc(Cl)ccc2c1Sc1cccc(C(=O)O)c1`: the IC50 amounted to 290 nM in series [3] and 747 nM in [4] (read-out: IC50).

With `Cc1c(Sc2cccc(C(=O)O)n2)c2ccccc2n1-c1ccccc1`, the IC50 in [4] (read-out: IC50) is greater than 30000 nM.

`Cc1[nH]c2cc(F)ccc2c1Sc1cccc(C(=O)O)n1`: the 50% inhibitory concentration (IC50) in [4] (read-out: IC50) is greater than 20000 nM.

For `Cc1c(Sc2cccc(C(=O)O)c2)c2ccccc2n1-c1ccccc1`, the 50% inhibitory concentration (IC50) in [3] is greater than 30000 nM; in [4] (read-out: IC50), greater than 5000 nM.

As for `Cc1c(Cc2cccc(C(=O)O)c2)c2ccc(Cl)cc2n1-c1cnn(C)c1`, the half-inhibitory concentration (IC50) in [3] was 33 nM; in series [4] (read-out: IC50), 660 nM.

Turning to `Cc1c(Sc2cccc(C(=O)O)n2)c2ccccc2n1-c1cnn(C)c1`, the inhibition entry in series [7] was “Active”. Further, the IC50 in series [3] came out at 5700 nM; in series [4] (read-out: IC50) it was 1700 nM.

For `COc1ccc2c(Sc3cccc(C(=O)O)n3)c(C)n(-c3cnn(C)c3)c2c1`, the IC50 stood at 75 nM in [3] and 124 nM in [4] (read-out: IC50).

`Cn1cc(-c2cccc(Sc3cccc(C(=O)O)n3)c2)cn1`: the inhibition result in [4] is “inactive”.

For `Cc1c(Oc2cccc(C(=O)O)c2)c2ccc(Cl)cc2n1-c1cnn(C)c1`, the IC50 in series [3] turned out to be 204 nM; in [4] (read-out: IC50), 726 nM.

`Cc1c(Cc2cccc(C(=O)O)c2)c2ccccc2n1-c1cnn(C)c1`: in [4] (read-out: IC50), the IC50 is greater than 30000 nM.

As to `Cc1c(Sc2cccc(C(=O)O)n2)c2ccc(Cl)cc2n1-c1cnn(C)c1`, in [1], the Papp is 2.3 ×10⁻⁶ cm/s. In addition, the chromatographic logD in series [2] was found to be 2.7. Also, the figures for the half-inhibitory concentration (IC50) in [3], in series [6] and in [4] (read-out: IC50) were 22 nM, less than 300 nM and 4 nM, respectively. For the same compound, in series [5], the solubility kinetic stood at 377 µM (≈ 150 µg/mL).

`Cc1c(Sc2cccc(C(=O)O)n2)c2c(Cl)cccc2n1-c1cnn(C)c1`: in [4] (read-out: IC50), the IC50 is greater than 30000 nM.

Turning to `Cc1c(Oc2cccc(C(=O)O)c2)c2ccccc2n1-c1cnn(C)c1`, in [4] (read-out: IC50), the concentration for half-maximal inhibition (IC50) is greater than 30000 nM.

Consider `Cc1[nH]c2cc(Cl)ccc2c1Sc1cccc(C(=O)O)n1`, for which the apparent permeability coefficient (Papp) in series [1] amounted to 1.1 ×10⁻⁶ cm/s. The chromatographic logD in [2] was found to be 2.19. In addition, the IC50 in series [3] amounted to 604 nM; in series [4] (read-out: IC50), 25 nM. For the same compound, the solubility kinetic in series [5] was no less than 395 µM.

As to `Cc1[nH]c2ccccc2c1Sc1cccc(C(=O)O)c1`, in [4] (read-out: IC50), the IC50 was greater than 30000 nM.

With `Cc1c(Sc2cccc(C(=O)O)c2)c2ccc(Cl)cc2n1C1CCCC1`, the half-inhibitory concentration (IC50) in series [3] is greater than 4000 nM; in [4] (read-out: IC50) it was 20000 to 25000 nM.

In the case of `Cc1ccc2c(Sc3cccc(C(=O)O)n3)c(C)n(-c3cnn(C)c3)c2c1`, the IC50 in series [3] is 85 nM; in series [4] (read-out: IC50), 25 nM.

With `Cc1c(Sc2cccc(C(=O)O)c2)c2ccc(Cl)cc2n1-c1ccccc1`, the IC50 in [3] is 5 nM; in [6] it was less than 300 nM; in series [4] (read-out: IC50), 81 nM.

As for `Cc1c(Sc2cccc(C(=O)O)n2)c2c(F)cccc2n1-c1ccn(C)n1`, the half-maximal inhibitory concentration (IC50) in series [4] (read-out: IC50) lay in the range of 3000 to 3500 nM.

As to `Cc1c(Sc2cccc(C(=O)O)c2)c2ccc(Cl)cc2n1C`, the inhibition entry in series [8] is “Active”. Further, the 50% inhibitory concentration (IC50) in series [3] was 100 nM; in series [9] it was greater than 1000 nM; in series [4] (read-out: IC50), 1200 nM.

As for `Cc1c(Sc2cccc(C(=O)O)c2F)c2ccc(Cl)c(F)c2n1CC(=O)N1CC2(CC2)c2ccccc21`, the IC50 in [9] came out at 2 nM.

For the compound `Cc1c(Sc2cccc(C(=O)O)n2)c2ccccc2n1C1CCCC1`, the half-maximal inhibitory concentration (IC50) in series [4] (read-out: IC50) is greater than 30000 nM.

`Cc1cc2ccc(Cl)cc2n1-c1cnn(C)c1`: the half-inhibitory concentration (IC50) in series [4] (read-out: IC50) is greater than 30000 nM.

On to `Cc1c(Cc2cccc(C(=O)O)n2)c2ccc(Cl)cc2n1-c1cnn(C)c1`, for which the IC50 in series [3] was 89 nM; in series [4] (read-out: IC50), 339 nM.

On to `Cc1c(Cc2cccc(C(=O)O)n2)c2ccccc2n1-c1cnn(C)c1`, for which the IC50 in series [4] (read-out: IC50) is greater than 30000 nM.

For `Cc1c(Sc2cccc(C(=O)O)n2)c2cc(Cl)ccc2n1-c1cnn(C)c1`, the IC50 in series [4] (read-out: IC50) amounted to 258 nM.

With `Cc1c(SCCCC(=O)O)c2ccccc2n1-c1cnn(C)c1`, the IC50 in series [4] (read-out: IC50) is greater than 10000 nM.

Turning to `Cc1[nH]c2ccccc2c1Sc1cccc(C(=O)O)n1`, in series [4] (read-out: IC50), the IC50 was greater than 30000 nM.

Source of the values: ChEMBL document CHEMBL4000180, “Structure-Activity Relationships of Small Molecule Autotaxin Inhibitors with a Discrete Binding Mode” (J Med Chem, 2017).
